Screens deposited in PubChem by The Scripps Research Institute Molecular Screening Center.
Compounds with a hit are over-represented: about 2.6% of the library has one in this group of screens.
TCR-CD3 inh = blocks the human TCR-CD3 interaction; 0.37% of 360,000 active; inhibition, % at 9.4 µM; TAMRA-labeled TCR probe fluorescence, biochemical;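 note: recombinant mutant TCR 2C K166C tagged with TAMRA read by polarization; 0% = receptor in buffer alone and 100% = receptor with positive control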
HTRA1 inhibitor = HTRA1 (human) protease inhibition; Q92743; recombinant HTRA1, FP-rhodamine activity-based probe, fluorescence polarization; inhibition, % at 5.96 µM; 0.5% of 340,000 active; AID 504803; in the data active = inhibition above about 36%;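 note: 0% = enzyme with DMSO and 100% = wells lacking enzyme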
mABHD4 FP = ABHD4 (mouse) inhibition, primary FP screen | 0.54% of 370,000 active | Q8VD66 | AID 720543 | inhibition, % at 8.92 µM | purified mABHD4, FP-Rh probe fluorescence polarization;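 active = inhibition exceeding the mean over every tested compound plus 3 SD, cut at about 30% in these data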;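 note: 0% = plate median of compound wells and 100% = S159A mutant with DMSO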
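Test system: mABHD4 protein | Buffer or medium: HEPES pH 7.0 buffer, 150 mM NaCl, 0.01% Pluronic F-127 | Probe or stimulus: FP-Rh fluorescent activity-based probe, added after compound pre-incubation | Timing: Pre-incubation 45 min, probe exposure 60 min, at 25 °C | Technique: Fluorescence polarization, excitation 525 nm, emission 598 nm, BODIPY TMR filters | Repeats: Single well per compound (singlicate)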
SIAE primary = blocks human sialic acid acetylesterase; Q9HAT2; 0.69% of 370,000 active; SIAE FP-Rh probe binding, fluorescence polarization; AID 1053197; inhibition, % at 9.66 µM;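 active = inhibition above a cutoff: mean of compounds within the control limits plus 3 SD of those, cut at about 17% in these data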;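 note: 0% = plate median of compound wells and 100% = probe without SIAE protein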
Target sequence (Q9HAT2 whole entry, looked up): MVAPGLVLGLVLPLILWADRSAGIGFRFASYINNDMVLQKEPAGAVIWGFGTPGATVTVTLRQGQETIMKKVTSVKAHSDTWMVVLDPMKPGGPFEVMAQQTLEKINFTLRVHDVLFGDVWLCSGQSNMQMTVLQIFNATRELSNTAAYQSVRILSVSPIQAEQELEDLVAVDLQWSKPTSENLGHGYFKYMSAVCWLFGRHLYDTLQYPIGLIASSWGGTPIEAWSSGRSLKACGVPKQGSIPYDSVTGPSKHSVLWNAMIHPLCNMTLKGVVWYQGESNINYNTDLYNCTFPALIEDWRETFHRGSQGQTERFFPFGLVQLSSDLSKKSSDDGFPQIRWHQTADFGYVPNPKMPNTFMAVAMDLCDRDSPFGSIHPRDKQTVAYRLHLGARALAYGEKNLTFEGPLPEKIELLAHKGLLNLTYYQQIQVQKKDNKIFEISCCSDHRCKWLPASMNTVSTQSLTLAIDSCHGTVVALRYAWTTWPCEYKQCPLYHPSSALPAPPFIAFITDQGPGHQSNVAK
PRMT1 FP inh = PRMT1 (human) inhibition, primary screen. recombinant PRMT1, activity-based probe fluorescence polarization. inhibition, % at 2.79 µM. 1.3% of 370,000 active;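 active = inhibition above about 21% made by adding two undisclosed values, limit read from the data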
BSA probe FL = interferes with TAMRA-BSA probe, flagging TCR-CD3 hits. shares compounds with TCR-CD3 inh. TAMRA-labeled BSA probe fluorescence counterscreen. inhibition, % at 9.4 µM. 10% of 1,200 active. AID 652035; in the data active = inhibition above about 23%;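 note: 0% = buffer low control and 100% = reference high control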
TCR-CD3 inh conf = TCR-CD3 interaction inhibition, confirmation | shares compounds with TCR-CD3 inh | TAMRA-labeled TCR probe fluorescence binding assay | inhibition, % at 9.4 µM | 48% of 1,200 active
PRMT1 inh conf = confirmation of human PRMT1 inhibitors; shares compounds with PRMT1 FP inh; recombinant His-PRMT1, activity-based probe fluorescence polarization; inhibition, % at 2.79 µM; 42% of 3,300 active;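 active = mean inhibition across replicates above the hit cutoff derived for the earlier primary screen, cut at about 22% in these data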
mABHD4 conf = ABHD4 (mouse) inhibition, FP confirmation; purified mABHD4, FP-Rh probe fluorescence polarization; 55% of 1,800 active; shares compounds with mABHD4 FP; inhibition, % at 8.92 µM;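 active = mean inhibition across replicates above the hit cutoff set in the primary screen, cut at about 30% in these data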;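 note: 0% = wild-type ABHD4 with DMSO and 100% = catalytically dead S159A mutant with DMSO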
SIAE inh conf = confirmation of human SIAE inhibitors. 13% of 2,300 active. SIAE FP-Rh activity-based probe, fluorescence polarization. shares compounds with SIAE primary. inhibition, % at 9.66 µM;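 active = mean inhibition of the replicates above the hit cutoff set in the primary screen, cut at about 17% in these data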;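 note: 0% = SIAE with DMSO and probe and 100% = probe without SIAE; inhibitors lower polarization as more probe stays unbound to SIAE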
Active calls of the source: *; . = no result given. Cut-off read from the data, not from the text of the source, unless noted: active = inhibition above about 19%; inactive = the rest.

SMILES	TCR-CD3 inh	HTRA1 inhibitor	mABHD4 FP	SIAE primary	PRMT1 FP inh	PRMT1 inh conf	others
O=C(O)c1ccccc1C1=Nc2ccc(O)cc2Oc2cc(O)ccc21	34*	17	30*	13	47*	65*	BSA probe FL=57*;TCR-CD3 inh conf=47*;mABHD4 conf=61*
COC(=O)C1C(O)=C(C=Nc2ccc(N)cc2)C(=O)CC1(C)C (stereo not given)	26*	27	38*	16	3	.	BSA probe FL=-5;TCR-CD3 inh conf=1;mABHD4 conf=5
COc1ccccc1-c1cccc([C@@H]2C[C@H]3[C@H](CON3C)CN2Cc2ccccc2)c1	5	-24	-3	-3	-1	.
O=C(N/N=C/c1sc(=O)[nH]c1-[n+]1ccc2ccccc2c1)c1ccccc1[O-]	33*	35	16	11	95*	3	BSA probe FL=-9;TCR-CD3 inh conf=24*
CC1(C(=O)O)CCCN1C(=O)c1ccc(Cl)cc1Cl (stereo not given)	-6	.	1	-5	4	.
Oc1ccc(/C=N/n2c(COc3ccccc3)n[nH]c2=S)cc1O	32*	25	36*	2	3	.	BSA probe FL=-14;TCR-CD3 inh conf=22*;mABHD4 conf=23
O=C(N/N=C/c1ccoc1)c1ccccc1O	25*	24	8	19*	-1	.	BSA probe FL=-19;TCR-CD3 inh conf=15;SIAE inh conf=16
CCOC(=O)C1CCN(C(=O)Nc2ccc3c(c2)nc(C)n3C)CC1	-2	-2	-1	-1	2	.
Cc1cccc(C)c1NC(=O)COC(=O)c1c2c(nc3ccccc13)/C(=C\c1ccc3c(c1)OCO3)CCC2	58*	-17	26	22*	145*	5	BSA probe FL=49*;TCR-CD3 inh conf=30*
C[C@](N)(Cc1ccc(O)c(O)c1)C(=O)O	22*	12	26	18*	15	.	BSA probe FL=-5;TCR-CD3 inh conf=2;SIAE inh conf=7
COc1cc(/C=C2\CC/C(=C\c3cc(OC)c(OC)c(OC)c3)C2=O)cc(OC)c1OC	5	7	-3	3	0	.
Nc1ccc(N=Nc2ccccc2O)c(N)c1	21*	.	39*	8	9	.	BSA probe FL=-11;TCR-CD3 inh conf=8;mABHD4 conf=40*
O=C1CCC(C(=O)Nc2cccc(S(=O)(=O)Nc3ccccc3F)c2)=NN1	2	1	7	24*	31*	21	SIAE inh conf=3
Cn1c(SCC(=O)N/N=C/C=C\c2ccco2)nc2ccccc21	17	0	8	6	11	.
CCCC1CCC2(CC1)CCC2OC(=S)NCCc1ccc(Cl)cc1 (stereo not given)	.	.	-9	-4	1	.
CCOC(=O)C(CNc1ccc(O)cc1)NC(=O)c1ccccc1 (stereo not given)	65*	.	84*	91*	21	.	BSA probe FL=15;TCR-CD3 inh conf=8;mABHD4 conf=22;SIAE inh conf=8
CC(=O)CSc1cc(-c2ccccc2)nc2ncnn12	-10	0	1	-4	28*	37*
COc1ccccc1N1C(=O)C(Cl)=C(Nc2ccccc2O)C1=O	-4	9	31*	-4	40*	26*	mABHD4 conf=16
CCn1c(CSc2nnc(-c3ccncc3)n2CCOC)nc2cc(C(=O)O)ccc21	32*	27	13	19*	0	.	BSA probe FL=160*;TCR-CD3 inh conf=109*;SIAE inh conf=38*
O=C(CSc1nnc(-c2cccnc2)n1-c1ccc(Cl)cc1)Nc1ccc(S(=O)(=O)Nc2nccs2)cc1	.	.	3	-4	1	.
Cc1ccc(NC(=O)NCc2ccccn2)cc1	-3	-2	3	-5	3	.
C=CCN1C(=O)[C@@H](CC(=O)N2CCN(C(=O)C3CC3)CC2)[C@]2(C(=O)OCC)CCCCC/C=C/12	.	.	-1	-2	2	.
COC(=O)c1ccccc1NC1=C/C(=N\S(=O)(=O)c2cccs2)c2ccccc2C1=O	-3	21	13	0	6	.
COc1nc(Nc2ccc(O)cc2)nc(OC(C(F)(F)F)C(F)(F)F)n1	-1	-6	-13	-6	-2	.
CCOC(=O)C(=C1Nc2ccccc2N1)n1c(-c2ccco2)nc2ccccc21	22*	.	32*	18*	29*	88*	mABHD4 conf=13;SIAE inh conf=-2
SMILES	TCR-CD3 inh	HTRA1 inhibitor	mABHD4 FP	SIAE primary	PRMT1 FP inh	PRMT1 inh conf	others
COCc1cc(N2CCN(C(=O)OC(C)(C)C)C[C@H]2C)ccc1N1CC[C@H](O)C1	3	.	38*	11	61*	1	mABHD4 conf=9
CCCCC1OC2(C)OC(=N)C1(C#N)C(C#N)(C#N)C2c1ccccc1 (stereo not given)	20*	6	30*	38*	18	.	BSA probe FL=4;TCR-CD3 inh conf=6;mABHD4 conf=10;SIAE inh conf=2
CCN(Cc1cn(Cc2ccccc2)nn1)S(=O)(=O)c1ccc(F)cc1Br	.	.	5	4	-4	.
CCCCNC(=O)C[C@H]1C[C@@]2(C(=O)OC)C(=C[C@H](COCc3ccccc3)O[C@@H]2C)N(CCc2ccc(OC)c(OC)c2)C1=O	.	.	3	0	-1	.
Cn1c(=O)cc2c3c(c(N4CCCCC4)ccc31)C(=O)c1ccccc1-2	58*	.	104*	53*	18	.	BSA probe FL=93*;TCR-CD3 inh conf=55*;mABHD4 conf=100*;SIAE inh conf=24*
C/C(=N\NC(=O)c1ccc(N2CCCC2=O)cc1)c1ccc(O)cc1O	24*	8	5	22*	1	.	BSA probe FL=-9;TCR-CD3 inh conf=10;SIAE inh conf=-2
COC1=C[C@H](C(=O)N[C@H]2CCCC[C@@H]2NC(C)=O)[C@H](C)[C@@H](c2ccccc2)CC1=O	.	.	-6	1	-3	.
CN1CCCN(S(=O)(=O)c2ccc3c(c2)n(C)c(=O)c(=O)n3C)CC1	.	.	0	2	-6	.
Cc1cc2cc(CNC(=O)c3ccc(Br)o3)ccc2n1C	22*	-1	-7	-3	36*	5	BSA probe FL=6;TCR-CD3 inh conf=7
c1coc(-c2ccc3nncn3c2)c1	35*	.	23	12	43*	39*	BSA probe FL=-3;TCR-CD3 inh conf=30*
CCN(CC)C(=O)CC[C@@H]1CC[C@]2(CCCN(C(=O)C3CCCCC3)C2)O1	.	.	-1	-2	-5	.
CC(C)C(=O)OCCCN1C(=O)CCC12CCC(c1ccccc1)CC2 (stereo not given)	.	.	3	1	0	.
CC(C)C1Nc2c(O)cc(Cl)c([N+](=O)[O-])c2C2C=CCC21 (stereo not given)	20*	32	58*	22*	30*	20	BSA probe FL=-7;TCR-CD3 inh conf=3;mABHD4 conf=35*;SIAE inh conf=4
CS(=O)(=O)c1ccc(C(=O)Nc2nc(-c3ccco3)c(-c3ccco3)s2)cc1	34*	5	40*	47*	35*	28*	BSA probe FL=-6;TCR-CD3 inh conf=3;mABHD4 conf=-16;SIAE inh conf=3
O=C(O)c1ccc(C2(c3ccc(C(=O)O)cc3)OC(=O)c3ccccc32)cc1	2	-5	1	-4	0	.
c1cc(CNc2ccc3c(c2)OCO3)ccn1	17	16	19	19*	37*	7	SIAE inh conf=4
